# Measured values taken from ChEMBL document CHEMBL4346667 (Eur J Med Chem, 2019).
# Activity calls are given as the source filed them. The rule behind the calls is not given here.
# Key:
# [1] = test system: MCF7; assay: Induction of apoptosis in human MCF7 cells at 1 uM after 48 hrs by Annexin V-FITC/propidium iodide staining-based flow cytometric analysis; assay type: functional, cell-based
# Summary of the method: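 Log-phase cells were seeded and treated after adhering, for 48 h in cycles of 6 h on and 6 h off. Cells were stained with annexin V (1 µg/mL) and PI (0.5 µg/mL) in Ca2+-enriched binding buffer for 15 min in the dark at room temperature. 10,000 events were read by flow cytometry (FL1 vs FL2). Apoptosis was the sum of early and late stages. At least three repeats.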
# [2] = test system: MCF7; assay: Antitumor activity against human MCF7 cells xenografted in BALB/c nude mouse assessed as tumor weight at 40 mg/kg administered for a week; assay type: functional
# Summary of the method: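 Male BALB/c nude mice, 4 weeks old, 15-20 g. Log-phase MCF-7 cells in DMEM, 0.1 mL of 1×10^6 cells/mL, injected subcutaneously into the hind leg. Calipers twice weekly; at about 90 mm3, groups of 5. Vehicle was isotonic saline plus 0.005% DMSO. Injected at 40 mg/kg for a week; tumour volume recorded daily.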
# [3] = test system: MCF7; assay: Induction of apoptosis in human MCF7 cells assessed as viable cells at 5 uM after 6 hrs by Annexin V-FITC/propidium iodide staining-based flow cytometric analysis (reference value: 92.8%); assay type: functional; details: MCF7, 6 h, read-out: Activity
# [4] = test system: MCF7; assay: Induction of apoptosis in human MCF7 cells assessed as late apoptotic cells at 5 uM after 6 hrs by Annexin V-FITC/propidium iodide staining-based flow cytometric analysis (reference value: 4.7%); assay type: functional
# Summary of the method: (§1)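 Log-phase cells seeded in 6-well plates and treated after adhesion; incubated in cycles of 6 h on/6 h off up to 48 h. Collected after PBS washes and trypsin, resuspended in Ca2+-enriched binding buffer. Stained with annexin V (1 µg/mL) plus PI (0.5 µg/mL) 15 min in the dark at room temperature. 10,000 events, FL1 vs FL2. At least three repeats.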
# [5] = test system: MCF7; assay: Induction of apoptosis in human MCF7 cells assessed as necrotic cells at 5 uM after 6 hrs by Annexin V-FITC/propidium iodide staining-based flow cytometric analysis (reference value: 0.5%); assay type: functional
# [6] = test system: MCF7; assay: Induction of apoptosis in human MCF7 cells assessed as late apoptotic cells at 10 uM after 6 hrs by Annexin V-FITC/propidium iodide staining-based flow cytometric analysis (reference value: 4.7%); assay type: functional; summary of the method: as §1
# [7] = test system: MCF7; assay: Induction of apoptosis in human MCF7 cells assessed as early apoptotic cells at 25 uM after 6 hrs by Annexin V-FITC/propidium iodide staining-based flow cytometric analysis (reference value: 2%); assay type: functional; summary of the method: as §1
# [8] = test system: MCF7; assay: Induction of apoptosis in human MCF7 cells assessed as late apoptotic cells at 25 uM after 6 hrs by Annexin V-FITC/propidium iodide staining-based flow cytometric analysis (reference value: 4.7%); assay type: functional; summary of the method: as §1
# [9] = test system: MCF7; assay: Induction of apoptosis in human MCF7 cells assessed as necrotic cells at 25 uM after 6 hrs by Annexin V-FITC/propidium iodide staining-based flow cytometric analysis (reference value: 0.5%); assay type: functional
# [10] = test system: MCF7; assay: Induction of apoptosis in human MCF7 cells assessed as late apoptotic cells at 50 uM after 6 hrs by Annexin V-FITC/propidium iodide staining-based flow cytometric analysis (reference value: 4.7%); assay type: functional; summary of the method: as §1
# [11] = test system: MCF7; assay: Induction of apoptosis in human MCF7 cells assessed as late apoptotic cells at 1 uM after 24 hrs by Annexin V-FITC/propidium iodide staining-based flow cytometric analysis (reference value: 5.6%); assay type: functional; summary of the method: as §1
# [12] = test system: MCF7; assay: Induction of apoptosis in human MCF7 cells assessed as necrotic cells at 1 uM after 24 hrs by Annexin V-FITC/propidium iodide staining-based flow cytometric analysis (reference value: 0.2%); assay type: functional
# [13] = test system: MCF7; assay: Induction of apoptosis in human MCF7 cells assessed as viable cells at 5 uM after 24 hrs by Annexin V-FITC/propidium iodide staining-based flow cytometric analysis (reference value: 92.1%); assay type: functional; details: MCF7, 24 h, read-out: Activity
# [14] = test system: MCF7; assay: Induction of apoptosis in human MCF7 cells assessed as necrotic cells at 5 uM after 24 hrs by Annexin V-FITC/propidium iodide staining-based flow cytometric analysis (reference value: 0.2%); assay type: functional
# [15] = test system: MCF7; assay: Induction of apoptosis in human MCF7 cells assessed as early apoptotic cells at 10 uM after 24 hrs by Annexin V-FITC/propidium iodide staining-based flow cytometric analysis (reference value: 2.1%); assay type: functional; summary of the method: as §1
# [16] = test system: MCF7; assay: Induction of apoptosis in human MCF7 cells assessed as late apoptotic cells at 10 uM after 24 hrs by Annexin V-FITC/propidium iodide staining-based flow cytometric analysis (reference value: 5.6%); assay type: functional; summary of the method: as §1
# [17] = test system: MCF7; assay: Induction of apoptosis in human MCF7 cells assessed as necrotic cells at 10 uM after 24 hrs by Annexin V-FITC/propidium iodide staining-based flow cytometric analysis (reference value: 0.2%); assay type: functional
# [18] = test system: MCF7; assay: Induction of apoptosis in human MCF7 cells assessed as viable cells at 25 uM after 24 hrs by Annexin V-FITC/propidium iodide staining-based flow cytometric analysis (reference value: 92.1%); assay type: functional; details: MCF7, 24 h, read-out: Activity
# [19] = test system: MCF7; assay: Induction of apoptosis in human MCF7 cells assessed as early apoptotic cells at 25 uM after 24 hrs by Annexin V-FITC/propidium iodide staining-based flow cytometric analysis (reference value: 2.1%); assay type: functional; summary of the method: as §1
# [20] = test system: MCF7; assay: Induction of apoptosis in human MCF7 cells assessed as late apoptotic cells at 25 uM after 24 hrs by Annexin V-FITC/propidium iodide staining-based flow cytometric analysis (reference value: 5.6%); assay type: functional; summary of the method: as §1
# [21] = test system: MCF7; assay: Induction of apoptosis in human MCF7 cells assessed as viable cells at 50 uM after 24 hrs by Annexin V-FITC/propidium iodide staining-based flow cytometric analysis (reference value: 92.1%); assay type: functional; details: MCF7, 24 h, read-out: Activity
# [22] = test system: MCF7; assay: Induction of apoptosis in human MCF7 cells assessed as necrotic cells at 50 uM after 24 hrs by Annexin V-FITC/propidium iodide staining-based flow cytometric analysis (reference value: 0.2%); assay type: functional
# [23] = test system: MCF7; assay: Induction of apoptosis in human MCF7 cells assessed as late apoptotic cells at 1 uM after 48 hrs by Annexin V-FITC/propidium iodide staining-based flow cytometric analysis (reference value: 2.8%); assay type: functional; summary of the method: as §1
# [24] = test system: MCF7; assay: Induction of apoptosis in human MCF7 cells assessed as early apoptotic cells at 5 uM after 48 hrs by Annexin V-FITC/propidium iodide staining-based flow cytometric analysis (reference value: 9.1%); assay type: functional; summary of the method: as §1
# [25] = test system: MCF7; assay: Induction of apoptosis in human MCF7 cells assessed as late apoptotic cells at 5 uM after 48 hrs by Annexin V-FITC/propidium iodide staining-based flow cytometric analysis (reference value: 2.8%); assay type: functional; summary of the method: as §1
# [26] = test system: MCF7; assay: Induction of apoptosis in human MCF7 cells assessed as viable cells at 10 uM after 48 hrs by Annexin V-FITC/propidium iodide staining-based flow cytometric analysis (reference value: 87.9%); assay type: functional; details: MCF7, 48 h, read-out: Activity
# [27] = test system: MCF7; assay: Induction of apoptosis in human MCF7 cells assessed as late apoptotic cells at 25 uM after 48 hrs by Annexin V-FITC/propidium iodide staining-based flow cytometric analysis (reference value: 2.8%); assay type: functional; summary of the method: as §1
# [28] = test system: MCF7; assay: Induction of apoptosis in human MCF7 cells assessed as necrotic cells at 50 uM after 24 hrs by Annexin V-FITC/propidium iodide staining-based flow cytometric analysis (reference value: 0.1%); assay type: functional
smiles,measurement,setting,value
COc1cc([C@@H]2c3cc4c(cc3[C@@H](O[C@@H]3O[C@@H]5CO[C@@H](C)O[C@H]5[C@H](O)[C@H]3O)[C@H]3COC(=O)[C@H]23)OCO4)cc(OC)c1O [ETOPOSIDE],Activity,[1],inactive
same,Activity,[2],0.834 g
same,viability at 5 µM,[3],89.7%
same,Activity,[4],7.6%
same,Activity,[5],0.6%
same,Activity,[6],9.1%
same,Activity,[7],1.9%
same,Activity,[8],6.7%
same,Activity,[9],0.8%
same,Activity,[10],4.6%
same,Activity,[11],6.8%
same,Activity,[12],0.2%
same,viability at 5 µM,[13],84.2%
same,Activity,[14],0.6%
same,Activity,[15],13.8%
same,Activity,[16],11.5%
same,Activity,[17],0.8%
same,viability at 25 µM,[18],81.1%
same,Activity,[19],10.4%
same,Activity,[20],7.7%
same,viability at 50 µM,[21],73.9%
same,Activity,[22],1%
same,Activity,[23],6%
same,Activity,[24],62.1%
same,Activity,[25],15.1%
same,viability at 10 µM,[26],20.7%
same,Activity,[27],19.7%
same,Activity,[28],0.9%
